ChEMBL document CHEMBL1123816, “Synthesis and antidepressant properties of novel 2-substituted 4,5-dihydro-1H-imidazole derivatives” (J Med Chem, 1987)

Legend:
[1] = target: T1, Adrenergic receptor alpha-2 (Rattus norvegicus, UniProt P22086+P19328+P22909); assay: In vitro antagonistic activity against alpha-2 adrenergic receptor in isolated electrically stimulated rat vas deferens (clonidine-induced decrease in twitch height); assay type: functional, tissue-based
T1 sequence (P22086 whole entry): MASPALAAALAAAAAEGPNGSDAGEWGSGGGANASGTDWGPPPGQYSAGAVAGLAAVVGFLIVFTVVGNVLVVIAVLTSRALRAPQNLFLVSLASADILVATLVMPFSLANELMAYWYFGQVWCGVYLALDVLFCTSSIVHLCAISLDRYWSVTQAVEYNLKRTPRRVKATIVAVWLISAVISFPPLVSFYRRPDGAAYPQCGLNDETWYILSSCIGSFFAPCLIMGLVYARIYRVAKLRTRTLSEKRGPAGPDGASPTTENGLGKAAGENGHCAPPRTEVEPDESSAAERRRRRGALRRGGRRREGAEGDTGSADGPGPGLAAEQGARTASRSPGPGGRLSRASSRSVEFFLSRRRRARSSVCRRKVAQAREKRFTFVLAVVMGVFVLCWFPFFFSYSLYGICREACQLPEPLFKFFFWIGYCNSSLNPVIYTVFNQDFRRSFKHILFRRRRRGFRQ
T1 sequence (P19328 whole entry): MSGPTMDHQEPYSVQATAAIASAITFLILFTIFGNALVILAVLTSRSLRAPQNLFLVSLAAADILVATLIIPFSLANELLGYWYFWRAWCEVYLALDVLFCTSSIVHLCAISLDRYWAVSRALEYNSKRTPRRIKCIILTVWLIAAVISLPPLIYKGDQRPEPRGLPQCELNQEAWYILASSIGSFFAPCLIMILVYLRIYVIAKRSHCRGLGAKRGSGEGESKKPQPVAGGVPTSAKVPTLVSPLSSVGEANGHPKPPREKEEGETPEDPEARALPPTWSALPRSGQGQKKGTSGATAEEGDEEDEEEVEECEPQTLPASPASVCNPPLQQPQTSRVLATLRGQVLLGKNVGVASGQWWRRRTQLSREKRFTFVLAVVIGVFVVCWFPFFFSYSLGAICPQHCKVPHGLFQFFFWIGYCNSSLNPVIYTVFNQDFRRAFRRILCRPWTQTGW
T1 sequence (P22909 whole entry): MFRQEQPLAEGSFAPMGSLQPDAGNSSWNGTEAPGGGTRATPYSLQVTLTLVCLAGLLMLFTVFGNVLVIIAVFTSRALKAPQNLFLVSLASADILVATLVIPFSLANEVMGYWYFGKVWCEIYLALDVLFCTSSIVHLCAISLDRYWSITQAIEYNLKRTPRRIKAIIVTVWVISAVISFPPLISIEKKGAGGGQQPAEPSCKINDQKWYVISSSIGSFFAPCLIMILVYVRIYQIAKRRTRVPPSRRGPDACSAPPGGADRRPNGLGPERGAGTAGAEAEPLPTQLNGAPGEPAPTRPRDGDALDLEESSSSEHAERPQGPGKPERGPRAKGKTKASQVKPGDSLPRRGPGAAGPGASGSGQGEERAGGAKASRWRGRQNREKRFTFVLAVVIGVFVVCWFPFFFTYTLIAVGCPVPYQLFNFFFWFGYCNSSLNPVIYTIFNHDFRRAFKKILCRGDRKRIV

[2] = target: T1, Adrenergic receptor alpha-2; assay: (§1) Ability to displace [3H]clonidine from alpha-2 adrenergic receptor in rat brain homogenates in vitro; assay type: tissue-based
In short: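 Rat cerebral cortex homogenized in 50 mM Tris pH 7.7, washed twice by centrifugation at 48000g, resuspended in 50 volumes. Membranes incubated with 0.4 nM [3H]clonidine plus varied test concentrations, 30 min at 25 °C. Nonspecific binding defined with 1 μM unlabeled clonidine. GF/B filtration, scintillation counting. Run in triplicate; logit plot IC50 converted to apparent Ki (Cheng–Prusoff).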

[3] = target: T1, Adrenergic receptor alpha-2; assay: as §1; assay type: tissue-based; remark: listed apart in the source
[4] = selectivity ratio (Alpha-1[Methoxiamine]/Alpha2[clonidine]
In short: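 Ratio derived from Schild pA2 values in rat vas deferens: α1 antagonism against methoxamine contractions (24 °C Krebs, three antagonist concentrations) versus α2 antagonism against clonidine inhibition of field-stimulated twitch (33–34 °C, 80 V, 1 ms, 0.15 Hz).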

pA2 [1] | Ki [2] | Ki [3] | Ratio [4] | Selectivity ratio [4] | SMILES
7.76 | 23 nM | 23 nM | 7.8 | – | C1=C(CC2=NCCN2)CCc2ccccc21.Cl [NAPAMEZOLE HYDROCHLORIDE]
7.19 | 12 nM | 12 nM | – | 1.3 | CC1=C(CC2=NCCN2)CCc2ccccc21.Cl
